Laboratory results published in ChEMBL document CHEMBL2321707, “Synthesis, SAR study, and biological evaluation of a series of piperazine ureas as fatty acid amide hydrolase (FAAH) inhibitors” (Bioorg Med Chem, 2013).

Experiment: Bioavailability in rat
Type: ADME, organism-based
Details: in vivo
How it was run: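 Rat cassette dosing, 1 mg/kg po.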

bioavailability [%]	SMILES
5	O=C(Nc1noc2ccccc12)N1CCN(c2nc(-c3ccccc3)ns2)CC1

Experiment: Drug level in rat brain at 0.1 mg, iv at 1 hr
Type: ADME, organism-based
Details: read-out: Drug uptake
How it was run: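 Rats given 0.1 mg/kg i.v.; brain homogenized 1 h after dosing and compound concentration measured in tissue.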

SMILES	concentration at 1 h [ng/g]
Cc1noc(NC(=O)N2CCN(c3nc(-c4ccccc4F)ns3)CC2)c1C	4.6
Cc1noc(NC(=O)N2CCN(c3nc(-c4cccc(F)c4)cs3)CC2)c1C	101
Cc1noc(NC(=O)N2CCN(c3nc(-c4ccccc4F)cs3)CC2)c1C	103
Cc1noc(NC(=O)N2CCN(c3nc(-c4cccc(F)c4)ns3)CC2)c1C	12
Cc1noc(NC(=O)N2CCN(c3nc(-c4ccc(F)cc4)cs3)CC2)c1C	132
Cc1noc(NC(=O)N2CCN(c3nc(-c4ccc(F)cc4)ns3)CC2)c1C	17
Cc1noc(NC(=O)N2CCN(c3nc(-c4ccccc4)ns3)CC2)c1C	25

Next, values leading:

concentration at 1 h [ng/g]	SMILES
82	Cc1noc(NC(=O)N2CCN(c3nc(-c4ccc(F)cc4F)cs3)CC2)c1C
23	Cc1noc(NC(=O)N2CCN(c3nc(-c4ccccc4)cs3)CC2)c1C
